Laboratory results reported in ChEMBL document CHEMBL4689842, “EUbOPEN Chemogenomics Library wave 1” (2021).

Tested on: U2OS
Experiment: Multiplex assay against U2OS
Type: toxicity, cell-based
Conditions: human
Procedure, shortened: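 Phenotypes for tubulin, mitochondrial mass and membrane permeability are expressed as per cents of healthy-nucleus cells. Cells were stained live at seeding with Hoechst33342, BioTracker Green Microtubule Cytoskeleton Dye, MitoTracker Red and Annexin V Alexa Fluor 680, then imaged after compound addition on a CQ1 microscope at 37°C and 5% CO2. Machine-learning gating in CellPathfinder separated Hoechst high-intensity objects from normal cells, divided normal cells by nuclear state (healthy, pyknosed, fragmented) and divided pyknosed cells into mitotic or apoptotic.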

[1] = 12 h, 1 µM, compound concentration 1 uM, replicate 1
[2] = 12 h, 1 µM, compound concentration 1 uM, replicate 2
[3] = 12 h, 10 µM, compound concentration 10 uM, replicate 1
[4] = 12 h, 10 µM, compound concentration 10 uM, replicate 2
[5] = 24 h, 1 µM, compound concentration 1 uM, replicate 1
[6] = 24 h, 1 µM, compound concentration 1 uM, replicate 2
[7] = 24 h, 10 µM, compound concentration 10 uM, replicate 1
[8] = 24 h, 10 µM, compound concentration 10 uM, replicate 2
[9] = 48 h, 1 µM, compound concentration 1 uM, replicate 1
[10] = 48 h, 1 µM, compound concentration 1 uM, replicate 2
[11] = 48 h, 10 µM, compound concentration 10 uM, replicate 1
[12] = 48 h, 10 µM, compound concentration 10 uM, replicate 2

With O=C1NC(=O)C(c2cnc3ccccn23)=C1c1cn2c3c(cc(F)cc13)CN(C(=O)N1CCCCC1)CC2 [LY-2090314] the “Population Apoptotic (%)” value [1] was 37%, the “Population Fragmented Nuclei (%)” value [1] was 8% and the “Population Healthy Nuclei (%)” value [1] was 74%. The “Population Hoechst High Intensity Objects (%)” value [1] was 8%, the “Population Membrane Permeable-Phenotype (%)” value [1] was 5% and the “Population Mitochondria Different-Phenotype (%)” value [1] was 31%. For the same compound, the “Population Mitotic Cells (%)” value [1] was 62%, the “Population Normal (%)” value [1] was 91% and the “Population Pyknosed Nuclei (%)” value [1] was 17%. For the same compound, the “Population Tubulin-Different-Phenotype (%)” value [1] was 38%, the “Total Cell Count” value [1] was 121 and the “Population Apoptotic (%)” value [2] was 80%. For the same compound, the “Population Fragmented Nuclei (%)” value [2] was 3%, the “Population Healthy Nuclei (%)” value [2] was 87% and the “Population Hoechst High Intensity Objects (%)” value [2] was 12%. For the same compound, the “Population Membrane Permeable-Phenotype (%)” value [2] was 6%, the “Population Mitochondria Different-Phenotype (%)” value [2] was 16% and the “Population Mitotic Cells (%)” value [2] was 20%. For the same compound, the “Population Normal (%)” value [2] was 87%, the “Population Pyknosed Nuclei (%)” value [2] was 9% and the “Population Tubulin-Different-Phenotype (%)” value [2] was 22%. For the same compound, the “Total Cell Count” value [2] was 85, the “Population Apoptotic (%)” value [3] was 60% and the “Population Fragmented Nuclei (%)” value [3] was 13%. For the same compound, the “Population Healthy Nuclei (%)” value [3] was 73%, the “Population Hoechst High Intensity Objects (%)” value [3] was 18% and the “Population Membrane Permeable-Phenotype (%)” value [3] was 44%. The “Population Mitochondria Different-Phenotype (%)” value [3] was 95%, the “Population Mitotic Cells (%)” value [3] was 40% and the “Population Normal (%)” value [3] was 81%. For the same compound, the “Population Pyknosed Nuclei (%)” value [3] was 13%, the “Population Tubulin-Different-Phenotype (%)” value [3] was 99% and the “Total Cell Count” value [3] was 153. For the same compound, the “Population Apoptotic (%)” value [4] was 100%, the “Population Fragmented Nuclei (%)” value [4] was 9% and the “Population Healthy Nuclei (%)” value [4] was 74%. For the same compound, the “Population Hoechst High Intensity Objects (%)” value [4] was 10%, the “Population Membrane Permeable-Phenotype (%)” value [4] was 40% and the “Population Mitochondria Different-Phenotype (%)” value [4] was 96%. For the same compound, the “Population Mitotic Cells (%)” value [4] was 0%, the “Population Normal (%)” value [4] was 89% and the “Population Pyknosed Nuclei (%)” value [4] was 16%. The “Population Tubulin-Different-Phenotype (%)” value [4] was 96%, the “Total Cell Count” value [4] was 63 and the “Population Apoptotic (%)” value [5] was 36%. The “Population Fragmented Nuclei (%)” value [5] was 13%, the “Population Healthy Nuclei (%)” value [5] was 64% and the “Population Hoechst High Intensity Objects (%)” value [5] was 3%. The “Population Membrane Permeable-Phenotype (%)” value [5] was 3%, the “Population Mitochondria Different-Phenotype (%)” value [5] was 21% and the “Population Mitotic Cells (%)” value [5] was 63%. For the same compound, the “Population Normal (%)” value [5] was 96%, the “Population Pyknosed Nuclei (%)” value [5] was 21% and the “Population Tubulin-Different-Phenotype (%)” value [5] was 25%. For the same compound, the “Total Cell Count” value [5] was 124, the “Population Apoptotic (%)” value [6] was 80% and the “Population Fragmented Nuclei (%)” value [6] was 4%. For the same compound, the “Population Healthy Nuclei (%)” value [6] was 87%, the “Population Hoechst High Intensity Objects (%)” value [6] was 13% and the “Population Membrane Permeable-Phenotype (%)” value [6] was 7%. The “Population Mitochondria Different-Phenotype (%)” value [6] was 22%, the “Population Mitotic Cells (%)” value [6] was 20% and the “Population Normal (%)” value [6] was 86%. The “Population Pyknosed Nuclei (%)” value [6] was 8%, the “Population Tubulin-Different-Phenotype (%)” value [6] was 18% and the “Total Cell Count” value [6] was 82. The “Population Apoptotic (%)” value [7] was 71%, the “Population Fragmented Nuclei (%)” value [7] was 20% and the “Population Healthy Nuclei (%)” value [7] was 59%. The “Population Hoechst High Intensity Objects (%)” value [7] was 18%, the “Population Membrane Permeable-Phenotype (%)” value [7] was 62% and the “Population Mitochondria Different-Phenotype (%)” value [7] was 98%. The “Population Mitotic Cells (%)” value [7] was 28%, the “Population Normal (%)” value [7] was 81% and the “Population Pyknosed Nuclei (%)” value [7] was 19%. The “Population Tubulin-Different-Phenotype (%)” value [7] was 100%, the “Total Cell Count” value [7] was 171 and the “Population Apoptotic (%)” value [8] was 81%. For the same compound, the “Population Fragmented Nuclei (%)” value [8] was 11%, the “Population Healthy Nuclei (%)” value [8] was 64% and the “Population Hoechst High Intensity Objects (%)” value [8] was 4%. The “Population Membrane Permeable-Phenotype (%)” value [8] was 37%, the “Population Mitochondria Different-Phenotype (%)” value [8] was 96% and the “Population Mitotic Cells (%)” value [8] was 18%. For the same compound, the “Population Normal (%)” value [8] was 95%, the “Population Pyknosed Nuclei (%)” value [8] was 24% and the “Population Tubulin-Different-Phenotype (%)” value [8] was 96%. The “Total Cell Count” value [8] was 72, the “Population Apoptotic (%)” value [9] was 55% and the “Population Fragmented Nuclei (%)” value [9] was 15%. For the same compound, the “Population Healthy Nuclei (%)” value [9] was 63%, the “Population Hoechst High Intensity Objects (%)” value [9] was 3% and the “Population Membrane Permeable-Phenotype (%)” value [9] was 7%. For the same compound, the “Population Mitochondria Different-Phenotype (%)” value [9] was 22%, the “Population Mitotic Cells (%)” value [9] was 44% and the “Population Normal (%)” value [9] was 96%. For the same compound, the “Population Pyknosed Nuclei (%)” value [9] was 21%, the “Population Tubulin-Different-Phenotype (%)” value [9] was 12% and the “Total Cell Count” value [9] was 117. For the same compound, the “Population Apoptotic (%)” value [10] was 72%, the “Population Fragmented Nuclei (%)” value [10] was 8% and the “Population Healthy Nuclei (%)” value [10] was 79%. The “Population Hoechst High Intensity Objects (%)” value [10] was 7%, the “Population Membrane Permeable-Phenotype (%)” value [10] was 11% and the “Population Mitochondria Different-Phenotype (%)” value [10] was 17%. For the same compound, the “Population Mitotic Cells (%)” value [10] was 27%, the “Population Normal (%)” value [10] was 92% and the “Population Pyknosed Nuclei (%)” value [10] was 12%. For the same compound, the “Population Tubulin-Different-Phenotype (%)” value [10] was 19%, the “Total Cell Count” value [10] was 82 and the “Population Apoptotic (%)” value [11] was 95%. The “Population Fragmented Nuclei (%)” value [11] was 33%, the “Population Healthy Nuclei (%)” value [11] was 39% and the “Population Hoechst High Intensity Objects (%)” value [11] was 20%. The “Population Membrane Permeable-Phenotype (%)” value [11] was 68%, the “Population Mitochondria Different-Phenotype (%)” value [11] was 93% and the “Population Mitotic Cells (%)” value [11] was 5%. For the same compound, the “Population Normal (%)” value [11] was 79%, the “Population Pyknosed Nuclei (%)” value [11] was 26% and the “Population Tubulin-Different-Phenotype (%)” value [11] was 100%. For the same compound, the “Total Cell Count” value [11] was 221, the “Population Apoptotic (%)” value [12] was 83% and the “Population Fragmented Nuclei (%)” value [12] was 12%. The “Population Healthy Nuclei (%)” value [12] was 72%, the “Population Hoechst High Intensity Objects (%)” value [12] was 11% and the “Population Membrane Permeable-Phenotype (%)” value [12] was 48%. For the same compound, the “Population Mitochondria Different-Phenotype (%)” value [12] was 89%, the “Population Mitotic Cells (%)” value [12] was 16% and the “Population Normal (%)” value [12] was 88%. The “Population Pyknosed Nuclei (%)” value [12] was 15%, the “Population Tubulin-Different-Phenotype (%)” value [12] was 89% and the “Total Cell Count” value [12] was 93.
